Results of several laboratories.
Lines come from different studies, so protocols differ.
Target: Serine/threonine-protein kinase STK11 (STK11, Homo sapiens, UniProt Q15831)
Sequence (Q15831 1-433, as in one of the studies): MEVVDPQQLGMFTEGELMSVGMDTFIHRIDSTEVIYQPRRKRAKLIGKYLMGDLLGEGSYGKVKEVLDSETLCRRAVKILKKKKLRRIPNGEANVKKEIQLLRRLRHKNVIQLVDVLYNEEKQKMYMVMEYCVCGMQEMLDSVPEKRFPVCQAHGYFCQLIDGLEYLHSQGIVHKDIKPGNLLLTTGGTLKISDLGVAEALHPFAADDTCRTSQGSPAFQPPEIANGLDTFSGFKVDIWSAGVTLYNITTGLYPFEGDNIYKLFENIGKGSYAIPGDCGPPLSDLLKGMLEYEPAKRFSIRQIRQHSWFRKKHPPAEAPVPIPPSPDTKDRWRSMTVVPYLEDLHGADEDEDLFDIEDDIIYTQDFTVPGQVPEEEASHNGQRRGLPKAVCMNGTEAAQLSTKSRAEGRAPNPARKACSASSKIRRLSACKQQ

COc1ccc2[nH]c3c4[nH]c5ccc(OC)cc5c4c4c(c3c2c1)C(=O)NC4=O
remaining binding (binding; competition with immobilised ligand; 1 µM): 99%

C#Cc1cnc(Nc2ccnc(CO)c2)nc1Nc1ccccc1S(C)(=O)=NC#N (stereo not drawn)
remaining signal (cell-free assay; 1 µM): 45%

COc1ccc2oc(-c3ccc4nc(N)oc4c3)c/c(=N\c3ccccc3NC(=O)CCN)c2c1
remaining binding (binding; 1 µM): 99%

C=CC(=O)N1CCC([C@@H]2CCNc3c(C(N)=O)c(-c4ccc(Oc5ccccc5)cc4)nn32)CC1
inhibition (enzyme activity; inhibitor; 1 µM): 10%

CC(C)S(=O)(=O)c1ccc2nccc(Nc3ccc4sc(C5CCCC5)nc4c3)c2c1
activity vs control (enzyme activity; inhibitor; 1 µM): 109%

N#Cc1ccc(NC(=O)Nc2ccccc2)cc1
remaining binding (cell-free assay; competition with immobilised ligand; 25 µM): 85%

C[C@H]1CC[C@H](n2c3cnccc3c3cnc(Nc4ccc5c(n4)CCN(C(=O)CO)C5)nc32)CC1
remaining binding (binding; competition with immobilised ligand; 1 µM): 71%

CCCCC(=O)Nc1ccc(-c2ccc3ncn(CCC)c(=O)c3c2)cn1
remaining binding (binding; competition with immobilised ligand; 0.5 µM): 84%

CO[C@@H]1[C@H](N(C)C(=O)c2ccccc2)C[C@H]2O[C@]1(C)n1c3ccccc3c3c4c(c5c6ccccc6n2c5c31)C(=O)NC4
inhibition (enzyme activity; inhibitor; 1 µM): 94%
